Compounds with a hit are over-represented: about 6.4% of the library has one in this group of screens.
WT yeast gro inh: growth inhibition of WT yeast, mitochondrial fusion screen; mitochondrial fusion phenotypic screen, WT strain; inhibition, % at 10 µM; actives 2.1% (n = 190,000); in the data active = inhibition above about 58%; tested in S. cerevisiae
CHOP inhibitor: CHOP inhibition in unfolded protein response; CHO-K1 CHOP-promoter luciferase, tunicamycin-induced, 15-18 h; actives 3.8% (n = 220,000); inhibition, % at 10 µM; AID 2732;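 active = compounds that reduced the stress-induced luciferase reporter signal by more than about 70% of percent inhibition, limit read from the data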
MPTP inh: blocks calcium-induced mitochondrial swelling. isolated mouse mitochondria, Ca2+ swelling absorbance, 30 min. inhibition, % at 10 µM. actives 1.4% (n = 360,000);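 active = inhibition of 50% or more, scaled per plate between neutral and stimulator controls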
GRIN3A LBD mod: modulates the human NR3A ligand-binding domain | NR3A LBD differential scanning fluorimetry, Tm shift; 0% = protein alone, 100% = glycine-bound protein | Tm shift relative to glycine control, % at 25 µM | actives 2.5% (n = 340,000);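 active = melting temperature shift of at least 10% of the positive control shift, at one fixed dose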
TbMetRS inhib: Trypanosoma brucei MetRS inhibition; purified T. brucei MetRS, ATP depletion, Kinase-Glo luminescence; inhibition, % at 11.9 µM; actives 0.4% (n = 360,000); AID 624268;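 active = inhibition above a per-plate cutoff of the control wells' mean inhibition plus 3 SD, cut at about 5.5% in these data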
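Assay system: T. brucei methionyl-tRNA synthetase, purified | Medium: HEPES buffer with MgCl2, KCl, DTT, spermine, BSA, pyrophosphatase | Compound: 11.9 µM single point | Incubation: 15 min enzyme-compound preincubation, 2 h reaction, 10 min detection, 25 °C | Measured by: Kinase-Glo luciferase luminescence reporting remaining unconsumed ATP | Measure: % inhibition normalized to control-well medians | Replication: Singlicate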
EBV gp42 block: inhibitors of Epstein-Barr virus glycoprotein 42; Q1HVG2; Fluorescence polarization binding assay, mP read-out; inhibition, % (tested at 21.74 µM); actives 0.42% (n = 220,000); in the data active = inhibition above about 50%
Target sequence (Q1HVG2 whole entry, looked up): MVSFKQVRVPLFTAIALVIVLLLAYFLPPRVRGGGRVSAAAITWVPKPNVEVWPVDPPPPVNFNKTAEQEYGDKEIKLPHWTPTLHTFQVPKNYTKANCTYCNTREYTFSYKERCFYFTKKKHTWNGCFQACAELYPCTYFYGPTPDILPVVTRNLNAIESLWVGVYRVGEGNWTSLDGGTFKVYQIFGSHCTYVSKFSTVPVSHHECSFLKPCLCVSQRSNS
Hits are given with their value; 0 = inactive; - = not tested or not shown.

SMILES | WT yeast gro inh | CHOP inhibitor | MPTP inh | GRIN3A LBD mod | TbMetRS inhib | EBV gp42 block
CC(C)(C)NC(=O)/C(=C/c1ccco1)c1ccccc1 | 0 | 0 | 0 | 0 | 0 | 0
CC1CCN(Cc2c(C(=O)N/N=C/c3cc(Br)ccc3O)nnn2-c2nonc2N)CC1 | - | - | 0 | 12.9 | 0 | -
COc1cccc(NC(=O)C(C)NS(=O)(=O)c2ccc(Br)cc2)c1 (configuration not stated) | - | - | 0 | 0 | 0 | -
C=CCc1cccc(/C=N/NC(=O)CNc2ccccc2)c1O | 0 | 88.5 | 0 | 0 | 0 | 0
O=C(/C=C/c1ccco1)N(Cc1ccccc1)C1CCS(=O)(=O)C1 (configuration not stated) | - | 0 | 0 | 0 | 0 | 0
COc1ccc(/C=C2/SC(=O)N(CC(O)Cn3c4ccccc4c4ccccc43)C2=O)cc1 (configuration not stated) | 0 | 0 | 0 | 12.8 | 0 | 0
Cc1[nH]nc(N=CC2=C(O)CC(c3ccco3)CC2=O)c1-c1ccccc1 (configuration not stated) | 0 | 0 | 0 | 0 | 0 | 0
Cc1csc(NC(=O)/C=C/c2ccc3c(c2)OCO3)n1 | 0 | 0 | 0 | 0 | 0 | 0
COCCCNC(=O)c1cccc(C(=O)NCCCOC)c1 | 66 | 0 | 0 | 0 | 0 | 0
CC(=O)c1cc2c(C)c(C(=O)c3ccccc3)oc2cc1O | 0 | 83 | 0 | 0 | 0 | 0
CCCCCCCCN1[C@@H](CC(=O)O)c2ccc(C(F)(F)F)cc2S1(=O)=O | - | - | 0 | 0 | 0 | -
CCOC(=O)C1CCN(C(=O)CN(Cc2ccc(Cl)cc2)S(C)(=O)=O)CC1 | 0 | 0 | 0 | 0 | 0 | 0
CCCCCc1ccc(-c2ccc(=O)[nH]n2)cc1 | 0 | 92.8 | 0 | 0 | 0 | 0
COc1cccc(Nc2nc3ccccc3nc2NS(=O)(=O)c2ccc(NC(C)=O)cc2)c1 | - | - | 0 | 22 | 0 | -
CCOc1ccc(C2C(C#N)=C(N)N3C(=C2C#N)Sc2ccccc23)cc1 (configuration not stated) | - | - | 0 | 0 | 0 | -
Cc1cccc(COc2ccc(/C=N/NC(=O)c3nnn(-c4nonc4N)c3COc3ccc(F)cc3)cc2)c1 | - | 0 | 0 | 25.2 | 0 | 0
Cc1cccc(NC(=O)c2cc(NC(=O)c3ccccc3)ccc2N2CCCCC2)c1 | 0 | 0 | 0 | 0 | 0 | 0
CCOC(=O)N1CCN(C(=O)CSc2ccc(-c3cccnc3)nn2)CC1 | 0 | 0 | - | - | - | 0
Nc1ccccc1Sc1nc2ccccc2[nH]1 | 0 | 0 | 0 | 10 | 0 | 0
CCCCNc1nc(N)nc(-c2cc(Cl)ccc2O)n1 | 0 | 77 | 0 | 18 | 0 | 0
COc1ccc(Cl)cc1C=CC=NNS(=O)(=O)c1ccc(C)cc1 | - | - | 0 | 20 | 0 | -
O=C(c1ccc(COc2ccccc2Br)o1)N1N=C(C(F)F)CC1(O)C(F)F (configuration not stated) | 0 | 89.0 | 0 | 0 | 0 | 0
NS(=O)(=O)c1ccc(N=Nc2c(-c3ccccc3)[nH]n(-c3nc(-c4ccccc4)cs3)c2=O)cc1 | 0 | 0 | 0 | 26 | 0 | 0
Nc1nonc1-n1nnc(C(=O)N/N=C/c2ccc3c(c2)OCO3)c1CSc1ccccc1 | - | - | 0 | 39 | 0 | -
COc1ccc(C2CC(c3ccccc3)Nc3nc(NC(=O)c4cccs4)nn32)cc1 (configuration not stated) | 0 | 0 | 0 | 0 | 0 | 0
SMILES | WT yeast gro inh | CHOP inhibitor | MPTP inh | GRIN3A LBD mod | TbMetRS inhib | EBV gp42 block
CC(C)C[C@@H](CN1CCCC1CN1C(=S)NC[C@@H]1Cc1ccc(O)cc1)N1C[C@H](Cc2ccc(O)cc2)N(CCc2ccccc2)C1=S (some centres not stated) | - | - | 0 | 24 | 0 | -
O=[N+]([O-])c1cc(CN2CCCC2)c2cccnc2c1O | 0 | 0 | 0 | 0 | 0 | 88
COc1ccc(-n2nc3ccc(NS(C)(=O)=O)cc3n2)cc1Cl | 0 | 0 | 0 | 22 | 0 | 0
NS(=O)(=O)c1ccc(Nc2nc3ccccc3nc2NS(=O)(=O)c2cccc([N+](=O)[O-])c2)cc1 | 0 | 0 | 0 | 32 | 0 | 0
COc1cc(CN2CCN(c3cccc(C)c3C)CC2)cc(Br)c1O | 0 | 91 | 0 | 0 | 0 | 0
COc1cc(CNCCc2ccccc2)cc(Br)c1OCC(=O)Nc1ccccc1C | 0 | 0 | 0 | 0 | 0 | 0
O=C(N/N=C/c1ccc(Cl)cc1)c1cc2c(s1)-c1ccccc1CC2 | 0 | 0 | 0 | 11.8 | 0 | 0
CCOC(=O)c1sc(Nc2nc3cc4c(cc3s2)OCO4)cc1C | 0 | 98 | 0 | 29 | 0 | 0
CC1CCCC(C)N1C(=O)c1cccc2c1-c1ccccc1/C2=N/O (configuration not stated) | 0 | 0 | 0 | 0 | 0 | 0
CCC1=NN2C(=N)/C(=C\c3cccn3-c3cccc(Cl)c3)C(=O)N=C2S1 | 62 | 0 | 0 | 0 | 0 | 0
Cc1cc(NC(=O)c2ccc(Cl)cc2)cc(C)c1OCC(=O)N1CCOCC1 | - | - | 0 | 13 | 0 | -
C/C(Cc1ccccc1)=N\NC(=O)CCCCCC(=O)N/N=C(\C)Cc1ccccc1 | 0 | 0 | 0 | 0 | 0 | 0
COc1ccc2nc(C)cc(N/N=C/c3cccc(OC)c3O)c2c1 | - | - | 0 | 0 | 0 | -
COc1ccc(C(=O)c2sc3nc(-c4ccc(OC)cc4)ccc3c2N)cc1 | 0 | 0 | 0 | 0 | 0 | 0
Cn1c(NN)nc2c1c(=O)n(Cc1ccccc1)c(=O)n2C | - | - | 0 | 0 | 0 | -
COc1ccc(/C=N/NC(=O)c2cc3c(OC)ccc(OC)c3[nH]2)cc1O | - | - | 0 | 0 | 0 | -
COc1cccc(-c2cc(C(=O)Nc3ccc4c(c3)OCCO4)c3ccccc3n2)c1 | 0 | 0 | - | - | - | 0
CCOc1cc(CNc2cccc3[nH]c(C)nc23)ccc1OC | - | - | 0 | 0 | 0 | -
O=[N+]([O-])c1cccnc1N1CCC(c2cc(-c3ccc(Cl)cc3)n[nH]2)CC1 | 72 | 100 | 0 | 0 | 0 | 0
COCCn1c(SCC(=O)Nc2cccnc2Cl)nc2cc(Cl)ccc2c1=O | - | - | 0 | 0 | 0 | -
CCOc1ccc(/C=N/NC(=O)c2nnn(-c3nonc3N)c2CN2CCC(C)CC2)cc1 | - | - | 0 | 10.9 | 0 | -
OCCCCNCc1ccc(OCc2ccc(Cl)cc2Cl)cc1 | 0 | 0 | 0 | 0 | 0 | 0
O=C(COC(=O)/C=C/c1cccc(Cl)c1)NCCC1=CCCCC1 | 0 | 0 | 0 | 17.5 | 0 | 0
O=C1CC(c2ccco2)CC(O)=C1C=Nc1cc(Cl)cc(Cl)c1 (configuration not stated) | 0 | 84 | 0 | 0 | 0 | 0
COc1ccc(/C=C/C(=O)NC(=S)NNC(=O)c2cc(OC)c(OC)c(OC)c2)cc1 | - | 89 | 0 | 0 | 0 | 0
c1ccc(Nc2nc3ccccc3n3nnnc23)cc1 | 0 | 0 | 0 | 0 | 0 | 0

Screens: PubChem, several laboratories
